Test results as given in ChEMBL document CHEMBL4261636, “Design of Y2 Receptor Selective and Proteolytically Stable PYY3-36 Analogues” (J Med Chem, 2018).

Legend:
Dipeptidyl peptidase 4 = Dipeptidyl peptidase 4 (Sus scrofa, UniProt P22411); experiment: Drug metabolism in minipig plasma assessed as DDP-4-meditaed GLP1(9 to 37 residues) formation by measuring half life at 1 uM by LC-MS analysis; assay type: ADME; details: pig
Outline: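 Heparinized mini-pig plasma diluted 4:1 with 0.1 M PBS pH 7.4, pre-warmed 30 min at 37°C with peptide, then combined (1 uM final) and kept at 37°C. Aliquots taken at 5–300 min were quenched in 3 volumes methanol with internal standard, centrifuged and water-diluted. Analysed by ESI+ QTOF LC-MS against 20–2000 nM plasma calibrators, with %-remaining normalised to the 15 min sample; n = 3.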

[1] = biological target: T1, Neuropeptide Y receptor type 5 (Mus musculus, UniProt O70342); experiment: Displacement of [125I]-PYY(1 to 36 residues) from mouse Y5R expressed in HEK293 cell membranes after 2 hrs by scintillation proximity assay
T1 sequence (O70342 whole entry): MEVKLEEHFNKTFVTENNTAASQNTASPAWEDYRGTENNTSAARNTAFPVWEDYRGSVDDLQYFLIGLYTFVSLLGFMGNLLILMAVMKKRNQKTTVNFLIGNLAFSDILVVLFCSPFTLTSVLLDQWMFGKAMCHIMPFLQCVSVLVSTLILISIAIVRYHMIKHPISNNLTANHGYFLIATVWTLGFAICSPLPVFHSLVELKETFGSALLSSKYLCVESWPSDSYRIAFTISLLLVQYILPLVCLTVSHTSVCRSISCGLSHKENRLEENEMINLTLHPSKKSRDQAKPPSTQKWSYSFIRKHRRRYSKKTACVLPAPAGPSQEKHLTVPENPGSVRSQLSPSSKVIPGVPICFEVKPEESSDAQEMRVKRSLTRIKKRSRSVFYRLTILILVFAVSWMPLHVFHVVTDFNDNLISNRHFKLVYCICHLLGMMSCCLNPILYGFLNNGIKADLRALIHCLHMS

[2] = biological target: Neuropeptide Y receptor type 4 (Mus musculus, UniProt Q61041); experiment: Displacement of [125I]-PP from mouse Y4R expressed in HEK293 cell membranes after 2 hrs by scintillation proximity assay
Chain of Neuropeptide Y receptor type 4 (Q61041 whole entry, the tested form may be a part): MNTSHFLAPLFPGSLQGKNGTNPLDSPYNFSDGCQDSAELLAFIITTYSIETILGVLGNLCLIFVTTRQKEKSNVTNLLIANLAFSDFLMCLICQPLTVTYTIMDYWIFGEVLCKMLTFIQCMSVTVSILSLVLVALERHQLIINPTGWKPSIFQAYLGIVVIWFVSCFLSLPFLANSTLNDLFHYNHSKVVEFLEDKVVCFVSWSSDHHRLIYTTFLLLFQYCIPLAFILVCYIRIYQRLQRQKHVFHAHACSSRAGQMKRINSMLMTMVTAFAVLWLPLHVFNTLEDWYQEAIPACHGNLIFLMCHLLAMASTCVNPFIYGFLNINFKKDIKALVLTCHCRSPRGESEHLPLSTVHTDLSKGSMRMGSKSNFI

[3] = Displacement of [125I]-PYY(1 to 36 residues) from mouse Y1R expressed in HEK293 cell membranes after 2 hrs by scintillation proximity assay
[4] = Displacement of [125I]-PYY(1 to 36 residues) from mouse Y2R expressed in HEK293 cell membranes after 2 hrs by scintillation proximity assay
[5] = biological target: T2, Neuropeptide Y receptor type 2 (Homo sapiens, UniProt P49146); experiment: Activation of human Y2R expressed in HEK293 cells assessed as inhibition of isoproterenol-induced increase in intracellular cAMP levels by calcium 5 dye-based FLIPR assay; assay type: functional, cell-based
T2 sequence (P49146 whole entry): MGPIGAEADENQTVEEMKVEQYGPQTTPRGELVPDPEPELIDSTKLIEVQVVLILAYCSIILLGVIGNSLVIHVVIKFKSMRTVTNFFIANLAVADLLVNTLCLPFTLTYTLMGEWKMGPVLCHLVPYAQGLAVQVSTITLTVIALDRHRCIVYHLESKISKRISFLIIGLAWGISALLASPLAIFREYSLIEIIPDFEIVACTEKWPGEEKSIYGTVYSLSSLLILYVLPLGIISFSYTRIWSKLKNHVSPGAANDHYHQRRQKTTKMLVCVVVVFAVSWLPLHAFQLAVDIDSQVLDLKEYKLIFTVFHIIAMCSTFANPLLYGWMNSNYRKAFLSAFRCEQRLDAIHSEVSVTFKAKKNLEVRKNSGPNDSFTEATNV

[6] = biological target: T3, Neuropeptide Y receptor type 1 (Homo sapiens, UniProt P25929); experiment: Activation of human Y1R expressed in HEK293 cells assessed as inhibition of isoproterenol-induced increase in intracellular cAMP levels by calcium 5 dye-based FLIPR assay; assay type: functional, cell-based
T3 sequence (P25929 whole entry): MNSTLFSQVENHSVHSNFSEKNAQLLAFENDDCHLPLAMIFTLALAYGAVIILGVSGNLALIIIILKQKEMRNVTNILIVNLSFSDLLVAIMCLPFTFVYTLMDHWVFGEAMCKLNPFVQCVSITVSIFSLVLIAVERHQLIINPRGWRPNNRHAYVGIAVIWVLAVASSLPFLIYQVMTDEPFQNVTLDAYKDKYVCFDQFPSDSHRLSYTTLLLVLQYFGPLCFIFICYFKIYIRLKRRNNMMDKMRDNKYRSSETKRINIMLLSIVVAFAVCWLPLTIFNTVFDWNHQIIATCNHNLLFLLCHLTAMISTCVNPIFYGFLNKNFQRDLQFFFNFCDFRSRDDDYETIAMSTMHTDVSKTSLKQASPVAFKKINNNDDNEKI

[7] = biological target: T2, Neuropeptide Y receptor type 2; experiment: Displacement of [125I]-PYY(1 to 36 residues) from human Y2R expressed in CHO cell membranes after 2 hrs by scintillation proximity assay
[8] = biological target: T3, Neuropeptide Y receptor type 1; experiment: Displacement of [125I]-PYY(1 to 36 residues) from human Y1R expressed in BHK-21 cell membranes after 2 hrs by scintillation proximity assay

Chain of Dipeptidyl peptidase 4 (P22411 whole entry, the tested form may be a part): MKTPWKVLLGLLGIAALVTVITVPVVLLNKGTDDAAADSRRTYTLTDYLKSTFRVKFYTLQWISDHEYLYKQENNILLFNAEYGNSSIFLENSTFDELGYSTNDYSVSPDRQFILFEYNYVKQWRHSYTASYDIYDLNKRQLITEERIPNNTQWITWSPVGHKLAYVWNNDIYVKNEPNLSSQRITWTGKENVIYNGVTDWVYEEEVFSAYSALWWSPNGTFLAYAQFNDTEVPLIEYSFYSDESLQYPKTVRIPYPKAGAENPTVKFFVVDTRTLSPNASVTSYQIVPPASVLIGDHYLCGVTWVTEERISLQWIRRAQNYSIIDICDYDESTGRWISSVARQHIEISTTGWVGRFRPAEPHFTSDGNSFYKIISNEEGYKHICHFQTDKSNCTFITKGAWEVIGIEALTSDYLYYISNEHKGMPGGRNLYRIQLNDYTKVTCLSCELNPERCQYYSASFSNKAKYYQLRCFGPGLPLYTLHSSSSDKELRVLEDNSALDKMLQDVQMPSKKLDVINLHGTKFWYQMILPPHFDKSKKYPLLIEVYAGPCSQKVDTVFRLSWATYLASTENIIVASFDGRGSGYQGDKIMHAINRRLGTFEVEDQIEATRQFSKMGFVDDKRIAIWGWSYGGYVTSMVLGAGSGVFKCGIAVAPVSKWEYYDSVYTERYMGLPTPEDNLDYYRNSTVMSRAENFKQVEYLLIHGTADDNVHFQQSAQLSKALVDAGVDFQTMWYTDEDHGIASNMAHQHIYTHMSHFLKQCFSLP

| SMILES | t1/2 (Dipeptidyl peptidase 4) | EC50 [1] | EC50 [2] | IC50 [3] | pIC50 [3] | IC50 [4] | pIC50 [4] | EC50 ([5]; read-out: EC50) | EC50 ([5]; read-out: pEC50 (converted)) | EC50 ([6]; read-out: EC50) | EC50 ([6]; read-out: pEC50 (converted)) | Ki [7] | Ki [8] |
| --- | --- | --- | --- | --- | --- | --- | --- | --- | --- | --- | --- | --- | --- |
| CC[C@H](C)[C@H](NC(=O)[C@H](Cc1ccccc1)NC(=O)[C@H](CCC(=O)O)NC(=O)[C@H](CCCCN)NC(=O)[C@H](C)NC(=O)[C@H](C)NC(=O)[C@H](CCC(N)=O)NC(=O)CNC(=O)[C@H](CCC(=O)O)NC(=O)[C@H](CC(C)C)NC(=O)[C@H](Cc1ccc(O)cc1)NC(=O)[C@H](CO)NC(=O)[C@H](CO)NC(=O)[C@@H](NC(=O)[C@H](CC(=O)O)NC(=O)[C@H](CO)NC(=O)[C@@H](NC(=O)[C@H](Cc1ccccc1)NC(=O)[C@@H](NC(=O)CNC(=O)[C@H](CCC(=O)O)NC(=O)[C@H](C)NC(=O)[C@@H](N)Cc1c[nH]cn1)[C@@H](C)O)[C@@H](C)O)C(C)C)C(=O)N[C@@H](C)C(=O)N[C@@H](Cc1c[nH]c2ccccc12)C(=O)N[C@@H](CC(C)C)C(=O)N[C@H](C(=O)N[C@@H](CCCCN)C(=O)NCC(=O)N[C@@H](CCCN=C(N)N)C(=O)NCC(=O)O)C(C)C | 46 min |  |  |  |  |  |  |  |  |  |  |  |  |
| CC[C@H](C)[C@H](NC(=O)[C@H](Cc1ccc(O)cc1)NC(=O)[C@H](CCCNC(=N)N)NC(=O)[C@H](CCCNC(=N)N)NC(=O)[C@H](CC(C)C)NC(=O)[C@H](CC(=O)O)NC(=O)[C@H](C)NC(=O)[C@H](C)NC(=O)[C@H](Cc1ccc(O)cc1)NC(=O)[C@H](CCC(N)=O)NC(=O)[C@H](C)NC(=O)[C@H](CCSC)NC(=O)[C@H](CCC(N)=O)NC(=O)[C@H](CCC(=O)O)NC(=O)[C@@H]1CCCN1C(=O)[C@@H](NC(=O)[C@H](C)NC(=O)[C@H](CC(N)=O)NC(=O)[C@H](CC(=O)O)NC(=O)CNC(=O)[C@@H]1CCCN1C(=O)[C@H](Cc1ccc(O)cc1)NC(=O)[C@@H](NC(=O)[C@@H]1CCCN1C(=O)[C@H](CCC(=O)O)NC(=O)[C@H](CC(C)C)NC(=O)[C@@H]1CCCN1C(=O)[C@H](C)N)C(C)C)[C@@H](C)O)C(=O)N[C@@H](CC(N)=O)C(=O)N[C@@H](CCSC)C(=O)N[C@@H](CC(C)C)C(=O)N[C@H](C(=O)N[C@@H](CCCNC(=N)N)C(=O)N1CCC[C@H]1C(=O)N[C@@H](CCCNC(=N)N)C(=O)N[C@@H](Cc1ccc(O)cc1)C(=O)O)[C@@H](C)O |  | 2.5 nM | 0.1 nM | 10 nM | 8 | > 1000 nM | < 6 | > 30 nM | > 31.6 nM | > 30 nM | > 31.6 nM | 5000 nM | 50 nM |
